Measurements as given in ChEMBL document CHEMBL5331136, “Design, Synthesis, and Biological Evaluation of Novel Spiro Imidazobenzodiazepines to Identify Improved Inhaled Bronchodilators” (J Med Chem, 2023).
Values after ≈ are worked out from the molar mass of the structure shown. Active and inactive are the calls of the source. The rule behind the calls is not given here.

How the values were obtained:
[1] = Metabolic stability in human liver S9 fraction assessed as parent compound remaining at 10 uM measured after 120 mins in presence of NADPH by LC-MS/MS analysis; format: ADME, subcellular; details: for remaining at 2 h, 10 µM: liver S9 fraction, read-out: Stability
HEK293 = assay: Cytotoxicity against HEK293 cells assessed as lethal dose measured after 18 hrs by CellTiter-Glo assay; format: functional; details: Homo sapiens, read-out: LD50 (the source's name)
Procedure, shortened: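 HEK293T cells grown in DMEM/high glucose with NEAA, HEPES, pen/strep, 10% heat-inactivated FBS. Plated 15,000 cells/well, then 4 h at 37 °C, 5% CO2. Compound added as 1:3 serial dilutions, top final concentration 300 µM. After 18 h, read luminescence by CellTiter-Glo. DMSO negative control, aminoketone positive control. Three independent experiments in quadruplicate, variable-slope nonlinear regression.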

[2] = Aqueous solubility of the compound at […] under shaking condition for 24 hrs by UV absorbance based analysis; format: physicochemical; details: for solubility: buffer, 24 h; for solubility at 24 h: aqueous
[3] = Metabolic stability in human liver S9 fraction assessed as parent compound remaining at 10 uM measured after 120 mins in presence of UDP-glucuronic acid by LC-MS/MS analysis; format: ADME, subcellular; details: read-out: Stability
Procedure, shortened: (§1)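 Liver S9 (human or mouse), protein 0.5 mg/mL, compound 10 µM (from 1 mM DMSO stock), phosphate buffer pH 7.4, […], alamethicin 0.0225 mg/mL final. Preincubated 5 min at 37 °C, then S9 added. Aliquots at 0 and 120 min quenched in cold methanol with 5 µM 4,5-diphenylimidazole internal standard. Parent remaining from LC-MS/MS peak-area ratio. Two independent assays in triplicate (n = 6).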

Trachea = assay: Induction of smooth muscle relaxation in Hartley guinea pig trachea ring assessed as reduction in substance P induced smooth muscle constriction at 25 uM measured after 30 mins; format: functional, tissue-based; details: Cavia porcellus
[4] = Metabolic stability in mouse liver S9 fraction assessed as parent compound remaining at 10 uM measured after 120 mins in presence of UDP-glucuronic acid by LC-MS/MS analysis; format: ADME, subcellular; details: read-out: Stability; procedure, shortened: as §1
[5] = Inhibition of sensorimotor coordination in Swiss Webster mouse at 40 mg/kg, po measured after 10 to 30 mins by rotarod analysis; format: toxicity, organism-based; details: in vivo, time 10-30 min
Procedure, shortened: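 Female Swiss Webster mice, 10 weeks old, trained on rotarod at 15 rpm for 3 min. Single oral gavage, 100 µL, in 2.5% PEG400/97.5% 2% HPMC. Tested 3 min at 10, 30 and 60 min after dosing; fall time recorded at second fall. n = 12, two-way repeated-measures ANOVA with Bonferroni posttest.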

[6] = Metabolic stability in mouse liver S9 fraction assessed as parent compound remaining at 10 uM measured after 120 mins in presence of NADPH by LC-MS/MS analysis; format: ADME, subcellular; details: read-out: Stability
Mus musculus = assay: Induction of bronchodilation in A/J mouse assessed as reduction in sRaw values at 7.2 mg/kg administered as nebulized compound; format: functional, organism-based
Procedure, shortened: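 Female A/J mice, no allergen sensitization, trained 5 days in a double-chamber plethysmograph while conscious. Compound nebulized in PBS at 7.2 mg/kg, then five nebulized methacholine challenges (in water). Each nebulization under 1 min, 3 min recording, 1 min pause. sRaw calculated per interval. n = 12, two-way repeated-measures ANOVA against vehicle.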

[7] = biological target: GABA-A receptor; anion channel (Rattus norvegicus) (UniProt O09028+P15431+P18506+P18508+P19969+P20236+P23574+P23576+P28471+P28473+P30191+P62813+P63079+P63138+Q91ZM7+Q9ES14); assay: Displacement of [3H]flunitrazepam from GABAA receptor in rat brain extract at 10 uM relative to control; format: tissue-based
[8] = biological target: GABA-A receptor; anion channel; assay: Displacement of [3H]flunitrazepam from GABAA receptor in rat brain extract; format: tissue-based

Row | SMILES | remaining at 2 h, 10 µM [1] [%] | CC50 (HEK293) [µM] | solubility [2] [µM] | remaining at 2 h, 10 µM [3] [%] | Activity (Trachea) | remaining at 2 h, 10 µM [4] [%] | Activity [5] | remaining at 2 h, 10 µM [6] [%] | Activity (Mus musculus) | Activity [7] [%] | Stability ([1]; s9, 2 h, 10 µM) [%] | IC50 [8] [µM] | solubility at 24 h [2] [µM]
1 | C#Cc1ccc2c(c1)C(c1ccccc1F)=NC1(CC1)c1c(C(=O)O)ncn1-2 | 106 | > 300 | 40300 (≈ 15000 µg/mL) | 93 | Active | 113 | Non-Toxic | 108 | Active | 55 | – | – | –
2 | O=C1Nc2ccc(Br)cc2C(c2ccccc2F)=NC12CCCC2 | – | > 120 | 98 (≈ 38 µg/mL) | – | – | – | – | – | – | 13 | – | – | –
3 | CC1(C)N=C(c2ccccc2F)c2cc(Br)ccc2NC1=O | – | > 150 | 319 (≈ 115 µg/mL) | – | – | – | – | – | – | 70 | – | – | –
4 | O=C(O)c1ncn2c1C1(CCC1)N=C(c1ccccc1F)c1cc(Br)ccc1-2 | – | > 300 | 58700 (≈ 25800 µg/mL) | 113 | – | 91 | Non-Toxic | 90 | inactive | 59 | 122 | 1830 | –
5 | O=C(O)c1ncn2c1C1(CC1)N=C(c1ccccc1F)c1cc(C3CC3)ccc1-2 | 107 | > 300 | 12800 (≈ 4960 µg/mL) | 96 | – | 95 | Non-Toxic | 102 | – | 58 | – | – | –
6 | O=C1Nc2ccc(Br)cc2C(c2ccccc2F)=NC12CCC2 | – | > 150 | 109 (≈ 40.7 µg/mL) | – | – | – | – | – | – | 71 | – | – | –
7 | O=C1Nc2ccc(Br)cc2C(c2ccccc2F)=NC12CC2 | – | > 150 | 321 (≈ 115 µg/mL) | – | – | – | – | – | – | 97 | – | – | –
8 | CCOC(=O)c1ncn2c1C1(CC1)N=C(c1ccccc1F)c1cc(C3CC3)ccc1-2 | – | > 120 | 96 (≈ 39.9 µg/mL) | – | – | – | – | – | – | 22 | – | – | –
9 | CCC1N=C(c2ccccc2F)c2cc(Br)ccc2NC1=O (racemic) | – | > 150 | – | – | – | – | – | – | – | 95 | – | 134 | 397 (≈ 143 µg/mL)
10 | O=C(O)c1ncn2c1C1(CCCC1)N=C(c1ccccc1F)c1cc(Br)ccc1-2 | 114 | > 300 | 46700 (≈ 21200 µg/mL) | 96 | – | 92 | Non-Toxic | 117 | inactive | 2 | – | – | –
11 | CCOC(=O)c1ncn2c1C1(CC1)N=C(c1ccccc1F)c1cc(Br)ccc1-2 | – | > 120 | 141 (≈ 64.1 µg/mL) | – | – | – | – | – | – | 94 | – | – | –
12 | CCOC(=O)c1ncn2c1C(CC)N=C(c1ccccc1F)c1cc(Br)ccc1-2 (racemic) | – | > 300 | – | – | – | – | – | – | – | 61 | – | 175 | 417 (≈ 190 µg/mL)
13 | O=C1Nc2ccc(Br)cc2C(c2ccccc2F)=NC12CCCCC2 | – | 87 | 94 (≈ 37.7 µg/mL) | – | – | – | – | – | – | 33 | – | – | –
14 | C#Cc1ccc2c(c1)C(c1ccccc1F)=NC1(CC1)C1C(C(=O)OCC)N=CN21 (centres undefined) | – | > 150 | 53 (≈ 21.3 µg/mL) | – | – | – | – | – | – | 56 | – | – | –
15 | CC1(C)N=C(c2ccccc2F)c2cc(Br)ccc2-n2cnc(C(=O)O)c21 | 106 | > 300 | 4400 (≈ 1880 µg/mL) | 111 | – | 107 | Non-Toxic | 106 | inactive | 74 | – | – | –
16 | O=C(O)c1ncn2c1C1(CC1)N=C(c1ccccc1F)c1ccccc1-2 | 106 | > 300 | 15100 (≈ 5240 µg/mL) | 96 | Active | 99 | Non-Toxic | 108 | Active | 74 | – | – | –
17 | O=C1Nc2ccc(Cl)cc2C(c2ccccc2F)=NC12CC2 | – | > 150 | 39 (≈ 12.3 µg/mL) | – | – | – | – | – | – | 90 | – | – | –
18 | O=C(O)c1ncn2c1C1(CC1)N=C(c1ccccc1F)c1cc(Cl)ccc1-2 | 103 | > 300 | 36200 (≈ 13800 µg/mL) | 103 | – | 98 | Non-Toxic | 101 | – | 18 | – | – | –
19 | CCOC(=O)c1ncn2c1C1(CCC1)N=C(c1ccccc1F)c1cc(Br)ccc1-2 | – | > 120 | 186 (≈ 87.1 µg/mL) | – | – | – | – | – | – | 83 | – | – | –
20 | CCOC(=O)c1ncn2c1C(C)(C)N=C(c1ccccc1F)c1cc(Br)ccc1-2 | – | > 150 | 103 (≈ 47 µg/mL) | – | – | – | – | – | – | 78 | – | – | –
21 | CCOC(=O)c1ncn2c1C1(CCCCC1)N=C(c1ccccc1F)c1cc(Br)ccc1-2 | – | 96 | 141 (≈ 70 µg/mL) | – | – | – | – | – | – | 74 | – | – | –
22 | CCOC(=O)c1ncn2c1C1(CC1)N=C(c1ccccc1F)c1cc(Cl)ccc1-2 | – | > 150 | 54 (≈ 22.1 µg/mL) | – | – | – | – | – | – | 34 | – | – | –
23 | CCOC(=O)c1ncn2c1C1(CCCC1)N=C(c1ccccc1F)c1cc(Br)ccc1-2 | – | 106 | 144 (≈ 69.5 µg/mL) | – | – | – | – | – | – | 19 | – | – | –
24 | O=C(O)c1ncn2c1C1(CCCCC1)N=C(c1ccccc1F)c1cc(Br)ccc1-2 | 107 | > 300 | 46900 (≈ 22000 µg/mL) | 106 | Active | 78 | Non-Toxic | 111 | inactive | 24 | – | – | –
25 | CCC1N=C(c2ccccc2F)c2cc(Br)ccc2-n2cnc(C(=O)O)c21 (racemic) | 119 | > 300 | – | 111 | – | 114 | Non-Toxic | 108 | Active | 102 | – | 145 | 77600 (≈ 33200 µg/mL)
